Measured values gathered from unrelated publications.
Each line is one published result; the experiments were not run side by side.
EGFR T790M: Epidermal growth factor receptor (EGFR, Homo sapiens, UniProt P00533, T790M)
EGFR del746-750: Epidermal growth factor receptor (EGFR, Homo sapiens, UniProt P00533, del746-750)
EGFR L861Q: Epidermal growth factor receptor (EGFR, Homo sapiens, UniProt P00533, L861Q)
EGFR L858R/T790M: Epidermal growth factor receptor (EGFR, Homo sapiens, UniProt P00533, L858R/T790M)
EGFR del752-759: Epidermal growth factor receptor (EGFR, Homo sapiens, UniProt P00533, del752-759)
EGFR L858R: Epidermal growth factor receptor (EGFR, Homo sapiens, UniProt P00533, L858R)

NS(=O)(=O)c1cc(NC(=O)Cc2ccccc2)ccc1Oc1cccc(Cl)c1
remaining binding (Epidermal growth factor receptor (EGFR, Homo sapiens, UniProt P00533, G719C); cell-free assay, competition with immobilised ligand; 1 µM): 63%

COc1ccnn2ncc(-c3ccnc(N(C)C)n3)c12
remaining binding (EGFR T790M; binding; 1 µM): 100%

Nc1ncnc2occ(-c3ccc(NC(=O)Nc4cc(C(F)(F)F)ccc4F)cc3)c12
remaining signal (EGFR del746-750; cell-free assay; 20 µM): 34%

CN(CCCC(F)(F)F)c1nccc(-c2cnn3ncccc23)n1
remaining binding (EGFR L861Q; binding; 1 µM): 73%

CCOC(=O)c1cc2cc(-c3cc(C(=O)NCc4ccc(C(=O)O)cc4)nn3C)ccc2[nH]1
remaining binding (EGFR del746-750; cell-free assay, competition with immobilised ligand; 0.1 µM): 100%

COc1cc(-c2cc(-c3ccc(N4CCNCC4)cc3)cnc2N)cc(OC)c1OC
inhibition (EGFR L858R/T790M; enzyme activity, inhibitor; 0.1 µM): 0%

O=C(Nc1ccc(Oc2ccc(F)cc2)cc1)N1CCc2ncccc2[C@H]1c1ccc(F)cc1
remaining binding (EGFR del752-759; cell-free assay, competition with immobilised ligand; 1 µM): 80%

Cc1cnc(NC2CCOCC2)nc1-n1cnc(C(=O)NC(CN)c2cc(F)cc(Cl)c2)c1 (stereo not drawn)
remaining activity (EGFR L861Q; enzyme activity, inhibitor, radiometric; 1 µM): 108%

Cc1ccc(C(=O)Nc2ccc(CN3CCN(C)CC3)c(C(F)(F)F)c2)cc1C#Cc1cnc2cccnn12
remaining signal (EGFR L858R; cell-free assay; 23.5 nM): 95%

CN([C@@H]1CCc2c(CC(=O)O)c3cc(S(C)(=O)=O)ccc3n2C1)S(=O)(=O)c1ccc(F)cc1
remaining binding (EGFR L858R/T790M; cell-free assay, competition with immobilised ligand; 1 µM): 100%

Cc1ccc(NC(=O)c2ccc(C)c(C(F)(F)F)c2)cc1C#Cc1nn(C2CCC(O)CC2)c2ncnc(N)c12 (stereo not drawn)
remaining signal (EGFR L858R/T790M; cell-free assay; 10 µM): 0%

COc1cc(-c2cn(C3CCc4ccccc4N(CC(F)(F)F)C3=O)nn2)ccc1-n1ccc(C)n1 (stereo not drawn)
remaining binding (EGFR del746-750; cell-free assay, competition with immobilised ligand; 1 µM): 100%

CN(C)c1nccc(-c2cnc3ncccn23)n1
remaining binding (EGFR L858R; binding; 1 µM): 89%

CC/C(=N\NC(=O)NCc1cccc(O)c1)c1ccc(O)c(C)c1O
inhibition (EGFR T790M; enzyme activity, inhibitor; 0.1 µM): 1.5%

C[C@H]1CCN(c2nccc(-c3cnn4ncccc34)n2)C1
remaining binding (EGFR del752-759; binding; 1 µM): 97%

O=C(NCc1ncc(C(F)(F)F)cc1Cl)c1ccc2c(c1)C1(CCS(=O)(=O)CC1)[C@@H](C1CC1)N2S(=O)(=O)c1ccc(F)cc1
remaining binding (Epidermal growth factor receptor (EGFR, Homo sapiens, UniProt P00533, del747-750/T751S); cell-free assay, competition with immobilised ligand; 1 µM): 79%

N[C@H]1CCN(c2nccc(-c3cnn4ncccc34)n2)C1
remaining binding (EGFR del752-759; binding; 1 µM): 88%

Cc1cc(NC(=O)c2cccc3cc(-c4cccc5[nH]nc(N)c45)ccc23)ccc1F
activity vs control (EGFR L858R/T790M; enzyme activity, inhibitor; 0.1 µM): 103%
